Laboratory results published in publication PMC11626521 (RSC Advances, 2024).

Legend:
Assay in all cases: anti-proliferation assay
HCT-116 = type: cell-based, human; details: read-out: IC50 HCT-116; 72 h treatment, CCK8
Summary of the method: (§1)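 Seeding was 4000 cells per well, with overnight adherence. Media: HGC-27 and GES-1 in RPMI 1640; HT-29 and HCT-116 in McCoy's 5A; HeLa in DMEM; all with 10% FBS and 1% penicillin–streptomycin, 37 °C, 5% CO2. Test compounds ran 0–500 μM in 3-fold dilutions for 72 h. Read-out was CCK8 (0.5 mM WST-8, 10 μM PMS) for 0.5–2 h, absorbance 450 nm, IC50 from viability. SI = IC50(GES-1)/IC50(HGC-27).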

HT-29 = type: cell-based, human; details: read-out: IC50 HT-29; 72 h treatment, CCK8
Summary of the method: as §1

HeLa = type: cell-based, human; details: read-out: IC50 HeLa; 72 h treatment, CCK8
Summary of the method: as §1

GES-1 = type: cell-based; details: read-out: IC50 GES-1; normal human gastric mucosa cell line, 72 h treatment, CCK8
Summary of the method: as §1

HGC-27 = type: cell-based, human
Summary of the method: as §1

`O=c1[nH]cc(F)c(=O)[nH]1` [5-FU] was tested, and the IC50 (HCT-116) was 3.32 ± 0.3 µM, the IC50 (HT-29) was 4.6 ± 0.55 µM and the IC50 (HeLa) was 3.43 ± 0.33 µM. For the same compound, the IC50 (GES-1) was 4.03 ± 0.19 µM, the “SI (GES-1/HGC-27)” value (HGC-27; SI = IC50 (GES-1)/IC50 (HGC-27)) was 0.85 and the IC50 (HGC-27; read-out: IC50 HGC-27, 72 h treatment, CCK8) was 4.75 ± 0.18 µM.
